These results are taken from ChEMBL document CHEMBL2429814 (J Med Chem, 2013).

The target of data set [1] is T1, Metabotropic glutamate receptor 5 (Homo sapiens, UniProt P41594). Put plainly: Positive allosteric modulation of mGluR5 (unknown origin) at 10 uM relative to glutamate. The gist of the method:
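HEK293 cells stably expressing rat mGlu5 (low receptor expression line) were plated overnight at 37°C/5% CO2 and loaded with Fluo-4AM for 50 min at 37°C in HBSS with 20 mM HEPES and 2.5 mM probenecid, pH 7.4. PAM (10 µM) or vehicle was added, then a glutamate concentration-response curve 140 s later. Read-out was calcium fluorescence, reported as glutamate fold-shift, three independent runs in triplicate.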
Target sequence in this assay (P41594 21-1212 limits assumed): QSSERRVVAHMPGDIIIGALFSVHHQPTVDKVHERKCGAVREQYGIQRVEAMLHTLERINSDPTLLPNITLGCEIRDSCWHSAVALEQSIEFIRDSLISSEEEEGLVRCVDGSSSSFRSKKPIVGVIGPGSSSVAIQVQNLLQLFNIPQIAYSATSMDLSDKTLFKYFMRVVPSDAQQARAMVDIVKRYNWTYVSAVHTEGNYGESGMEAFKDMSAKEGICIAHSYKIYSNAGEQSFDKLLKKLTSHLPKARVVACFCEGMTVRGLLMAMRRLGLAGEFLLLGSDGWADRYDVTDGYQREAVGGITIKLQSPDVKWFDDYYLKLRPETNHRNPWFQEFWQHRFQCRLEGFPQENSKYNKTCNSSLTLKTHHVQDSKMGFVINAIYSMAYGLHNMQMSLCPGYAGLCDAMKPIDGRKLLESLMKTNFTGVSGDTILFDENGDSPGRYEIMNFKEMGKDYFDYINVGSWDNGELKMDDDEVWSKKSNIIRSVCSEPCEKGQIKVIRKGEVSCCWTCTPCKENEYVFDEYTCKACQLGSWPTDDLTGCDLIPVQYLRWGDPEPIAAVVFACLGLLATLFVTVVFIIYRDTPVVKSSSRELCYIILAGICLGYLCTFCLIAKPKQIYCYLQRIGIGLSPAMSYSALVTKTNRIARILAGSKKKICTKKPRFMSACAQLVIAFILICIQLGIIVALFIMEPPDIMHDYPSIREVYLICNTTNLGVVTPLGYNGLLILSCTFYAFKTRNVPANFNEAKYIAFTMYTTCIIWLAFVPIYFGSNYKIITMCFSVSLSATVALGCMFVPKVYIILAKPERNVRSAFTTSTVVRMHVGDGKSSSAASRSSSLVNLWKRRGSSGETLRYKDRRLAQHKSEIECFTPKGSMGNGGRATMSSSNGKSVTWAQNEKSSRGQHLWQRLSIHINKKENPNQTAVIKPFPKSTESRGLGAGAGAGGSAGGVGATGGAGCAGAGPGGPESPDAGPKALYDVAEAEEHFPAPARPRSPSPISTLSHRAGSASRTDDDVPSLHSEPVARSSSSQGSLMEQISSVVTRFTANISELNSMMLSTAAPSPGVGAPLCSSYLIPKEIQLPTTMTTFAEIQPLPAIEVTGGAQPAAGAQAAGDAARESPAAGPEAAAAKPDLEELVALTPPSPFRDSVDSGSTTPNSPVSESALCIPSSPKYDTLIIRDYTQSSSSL

The target of data set [2] is T2, Metabotropic glutamate receptor 5 (Rattus norvegicus, UniProt P31424). Briefly: Antagonist activity at rat mGluR5 stably expressed in HEK293 cells assessed as inhibition of glutamate-induced intracellular calcium level by Fluo-4AM dye-based fluorescence assay. Type of data set: functional, cell-based.
T2 sequence (P31424 whole entry): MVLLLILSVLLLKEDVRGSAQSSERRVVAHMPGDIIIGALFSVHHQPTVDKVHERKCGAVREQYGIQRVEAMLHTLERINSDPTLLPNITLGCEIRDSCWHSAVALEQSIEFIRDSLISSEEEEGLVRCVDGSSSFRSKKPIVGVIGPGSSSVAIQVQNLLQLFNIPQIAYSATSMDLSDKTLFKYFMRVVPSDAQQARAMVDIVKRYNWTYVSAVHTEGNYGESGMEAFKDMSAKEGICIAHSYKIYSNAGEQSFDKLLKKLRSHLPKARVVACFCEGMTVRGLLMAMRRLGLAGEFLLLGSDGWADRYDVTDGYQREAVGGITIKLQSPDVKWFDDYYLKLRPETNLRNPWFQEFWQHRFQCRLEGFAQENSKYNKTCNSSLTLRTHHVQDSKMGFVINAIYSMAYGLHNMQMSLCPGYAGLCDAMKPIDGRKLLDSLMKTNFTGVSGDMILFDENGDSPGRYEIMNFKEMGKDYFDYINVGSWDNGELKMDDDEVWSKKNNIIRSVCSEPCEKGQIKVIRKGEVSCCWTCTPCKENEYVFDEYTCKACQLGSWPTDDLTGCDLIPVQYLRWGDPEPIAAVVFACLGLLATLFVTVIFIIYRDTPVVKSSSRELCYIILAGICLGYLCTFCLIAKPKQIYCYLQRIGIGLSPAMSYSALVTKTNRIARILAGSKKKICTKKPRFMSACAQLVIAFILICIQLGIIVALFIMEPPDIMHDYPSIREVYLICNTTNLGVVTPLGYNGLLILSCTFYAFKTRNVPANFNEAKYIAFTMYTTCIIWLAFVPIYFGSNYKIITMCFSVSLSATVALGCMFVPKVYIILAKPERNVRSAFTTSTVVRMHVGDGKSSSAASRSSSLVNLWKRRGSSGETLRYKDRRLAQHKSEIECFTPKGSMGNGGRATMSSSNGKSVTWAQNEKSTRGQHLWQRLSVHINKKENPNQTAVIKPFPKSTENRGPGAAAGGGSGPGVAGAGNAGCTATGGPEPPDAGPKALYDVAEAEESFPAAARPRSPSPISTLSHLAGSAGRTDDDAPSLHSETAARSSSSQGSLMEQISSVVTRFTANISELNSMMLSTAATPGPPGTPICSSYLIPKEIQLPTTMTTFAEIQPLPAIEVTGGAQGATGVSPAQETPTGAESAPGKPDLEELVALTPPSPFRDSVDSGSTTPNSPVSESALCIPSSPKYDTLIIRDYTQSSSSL
For data set [3], the target named is Metabotropic glutamate receptor 5 (Rattus norvegicus) (UniProt P31424). Briefly: Antagonist activity at rat mGluR5 stably expressed in HEK293 cells assessed as inhibition of glutamate-induced intracellular calcium level by Fluo-4AM dye-based fluorescence assay relative to control. Type of data set: functional, cell-based. The following applies: concentration not given here. (Calcium flux is commonly read through the fluorescence of an indicator in the cells.)
Chain of Metabotropic glutamate receptor 5 (Rattus norvegicus) (P31424 21-1203 limits assumed): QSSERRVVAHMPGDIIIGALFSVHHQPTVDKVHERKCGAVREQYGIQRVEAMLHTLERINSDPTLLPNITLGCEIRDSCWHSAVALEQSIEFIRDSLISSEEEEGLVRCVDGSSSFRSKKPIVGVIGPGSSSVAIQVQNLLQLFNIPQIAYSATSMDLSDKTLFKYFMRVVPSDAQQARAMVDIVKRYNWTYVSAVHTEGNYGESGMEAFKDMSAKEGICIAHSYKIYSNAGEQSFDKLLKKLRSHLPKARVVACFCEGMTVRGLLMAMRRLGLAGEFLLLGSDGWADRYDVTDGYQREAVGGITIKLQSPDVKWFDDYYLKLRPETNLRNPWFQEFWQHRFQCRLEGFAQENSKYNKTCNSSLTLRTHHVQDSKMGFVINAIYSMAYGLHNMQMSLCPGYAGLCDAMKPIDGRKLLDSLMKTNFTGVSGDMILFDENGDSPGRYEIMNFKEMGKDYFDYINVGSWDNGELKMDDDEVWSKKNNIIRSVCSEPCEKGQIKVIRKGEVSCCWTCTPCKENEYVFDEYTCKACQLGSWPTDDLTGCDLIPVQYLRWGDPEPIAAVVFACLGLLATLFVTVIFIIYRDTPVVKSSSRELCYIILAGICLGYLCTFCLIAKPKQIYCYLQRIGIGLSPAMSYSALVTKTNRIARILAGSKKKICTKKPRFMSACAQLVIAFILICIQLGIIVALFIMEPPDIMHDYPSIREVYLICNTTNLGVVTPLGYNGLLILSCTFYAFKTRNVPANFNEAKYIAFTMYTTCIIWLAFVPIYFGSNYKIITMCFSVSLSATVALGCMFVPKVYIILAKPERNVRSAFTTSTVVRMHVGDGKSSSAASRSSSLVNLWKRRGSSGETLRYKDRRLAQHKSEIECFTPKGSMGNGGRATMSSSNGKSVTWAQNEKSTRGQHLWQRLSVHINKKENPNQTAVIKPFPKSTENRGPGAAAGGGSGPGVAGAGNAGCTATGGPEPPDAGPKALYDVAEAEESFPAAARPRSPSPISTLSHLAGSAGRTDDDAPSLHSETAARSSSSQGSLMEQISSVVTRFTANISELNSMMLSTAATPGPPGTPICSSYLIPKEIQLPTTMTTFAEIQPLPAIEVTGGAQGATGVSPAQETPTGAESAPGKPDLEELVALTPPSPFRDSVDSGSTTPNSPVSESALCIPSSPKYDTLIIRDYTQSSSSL

For data set [4] the target is unchanged. Briefly: Potentiation of rat mGluR5 receptor stably expressed in HEK293 cells assessed as fold shift in glutamate concentration response curve at 10 uM relative to control. Type of data set: cell-based. The method, boiled down:
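HEK293 cells stably expressing rat mGlu5 were loaded with Fluo-4AM. Compound at 10 µM, or vehicle, was added, and a glutamate concentration-response curve followed 140 s later. The fold leftward shift of the glutamate curve was read from calcium fluorescence. Values are means of three independent experiments in triplicate.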

Data set [5] shares this target. Briefly: Positive allosteric modulation of rat mGluR5 stably expressed in HEK293 cells assessed as increase in intracellular calcium level by Fluo-4AM dye-based fluorescence assay relative to glutamate. The format is functional, cell-based.
The target in data set [6] is T2, Metabotropic glutamate receptor 5. Briefly: Positive allosteric modulation of rat mGluR5 stably expressed in HEK293 cells assessed as increase in intracellular calcium level by Fluo-4AM dye-based fluorescence assay. The format is functional, cell-based. The following applies: read-out: EC50. The gist of the method: (§1)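 HEK293 cells stably expressing rat mGlu5 (low receptor density line), 15,000 cells/well, grown overnight at 37°C/5% CO2. Loaded with Fluo-4AM for 50 min at 37°C in HBSS with 20 mM HEPES, 2.5 mM probenecid, pH 7.4. Triple add: compound, then EC20 glutamate 140 s later, then EC80 glutamate 60 s later. Calcium fluorescence read over time. Values are means of ≥3 independent experiments run in duplicate or triplicate.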

The nature of data set [7]: Plasma protein binding in rat. The format is ADME, cell-free. The method, boiled down:
(§2)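 Fraction unbound measured by equilibrium dialysis in human or rat plasma.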

The nature of data set [8]: Plasma protein binding in human. Type of data set: ADME, cell-free. The gist of the method:
as §2

The nature of data set [9]: Fraction unbound in rat plasma by equilibrium dialysis method. Type of data set: ADME, cell-free. The gist of the method: (§3)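 Plasma protein binding measured by equilibrium dialysis in human or rat plasma; reported as percent unbound.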
In general terms: In equilibrium dialysis free small molecules cross a membrane that holds back macromolecules.

The nature of data set [10]: Fraction unbound in human plasma by equilibrium dialysis method. The format is ADME, cell-free. The gist of the method: as §3
The target of data set [11] is T2, Metabotropic glutamate receptor 5. Briefly: Positive allosteric modulation of rat mGluR5.
Data set [12] deals with Metabotropic glutamate receptor 5 (Rattus norvegicus) (UniProt P31424). Briefly: Positive allosteric modulation of mGluR5 in rat cortical neurons at 3 uM relative to DHPG.
Data set [13] deals with T1, Metabotropic glutamate receptor 5. Put plainly: Positive allosteric modulation of human mGluR5.
Target sequence in this assay (P41594 whole entry): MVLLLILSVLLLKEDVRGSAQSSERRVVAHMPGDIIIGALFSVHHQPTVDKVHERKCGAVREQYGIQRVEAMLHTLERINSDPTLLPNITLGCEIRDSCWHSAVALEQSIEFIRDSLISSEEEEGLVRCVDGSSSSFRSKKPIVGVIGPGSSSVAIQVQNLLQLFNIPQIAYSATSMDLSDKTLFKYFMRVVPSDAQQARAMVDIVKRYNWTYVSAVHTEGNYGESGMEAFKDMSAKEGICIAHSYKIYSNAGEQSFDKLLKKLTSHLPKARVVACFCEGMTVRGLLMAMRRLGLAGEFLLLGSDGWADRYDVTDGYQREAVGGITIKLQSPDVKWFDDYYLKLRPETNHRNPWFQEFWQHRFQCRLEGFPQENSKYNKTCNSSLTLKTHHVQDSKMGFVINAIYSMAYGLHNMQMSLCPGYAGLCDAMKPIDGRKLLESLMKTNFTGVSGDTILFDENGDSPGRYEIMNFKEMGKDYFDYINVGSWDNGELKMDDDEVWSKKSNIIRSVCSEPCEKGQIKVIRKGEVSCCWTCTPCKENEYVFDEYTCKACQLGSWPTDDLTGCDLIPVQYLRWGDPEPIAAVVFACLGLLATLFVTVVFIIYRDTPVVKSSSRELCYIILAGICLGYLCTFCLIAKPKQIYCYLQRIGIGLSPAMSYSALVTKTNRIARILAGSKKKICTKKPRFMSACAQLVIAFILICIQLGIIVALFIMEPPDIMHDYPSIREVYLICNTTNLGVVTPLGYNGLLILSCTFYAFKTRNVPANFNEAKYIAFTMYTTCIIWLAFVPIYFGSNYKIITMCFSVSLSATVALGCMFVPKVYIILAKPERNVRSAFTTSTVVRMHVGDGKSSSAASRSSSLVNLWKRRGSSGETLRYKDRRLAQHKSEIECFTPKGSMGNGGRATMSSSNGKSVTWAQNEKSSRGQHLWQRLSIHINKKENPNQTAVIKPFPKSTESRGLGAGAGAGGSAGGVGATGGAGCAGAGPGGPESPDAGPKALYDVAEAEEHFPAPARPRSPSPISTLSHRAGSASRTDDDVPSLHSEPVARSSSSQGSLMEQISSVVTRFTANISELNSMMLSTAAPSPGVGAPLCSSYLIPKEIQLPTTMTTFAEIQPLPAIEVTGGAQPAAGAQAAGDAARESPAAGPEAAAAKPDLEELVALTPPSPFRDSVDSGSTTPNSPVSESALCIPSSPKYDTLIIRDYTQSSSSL
The nature of data set [14]: Agonist activity at rat mGluR5 T780A mutant stably expressed in HEK293 cells assessed as increase in intracellular calcium level at 1 to 100 uM by Fluo-4AM dye-based fluorescence assay. The format is cell-based. The following applies: hek293, 100 µM.
In data set [15] the target is T2, Metabotropic glutamate receptor 5. Briefly: Agonist activity at rat mGluR5 stably expressed in HEK293 cells assessed as increase in intracellular calcium level by Fluo-4AM dye-based fluorescence assay relative to glutamate. The format is cell-based. As to conditions: read-out: Efficacy; call rule not given here. The method, boiled down: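 HEK293 cells stably expressing rat mGlu5 (low receptor density), 15,000 cells/well, grown overnight, then loaded with Fluo-4AM for 50 min at 37°C in HBSS/20 mM HEPES/2.5 mM probenecid, pH 7.4. Triple-add protocol: compound, then glutamate EC20 140 s later, then EC80 60 s later. Fluorescence read over time. At least three independent runs in duplicate or triplicate; response given as % of glutamate maximum.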

The target is the same in data set [16]. Briefly: Agonist activity at rat mGluR5 stably expressed in HEK293 cells assessed as increase in intracellular calcium level by Fluo-4AM dye-based fluorescence assay. Type of data set: cell-based. As to conditions: read-out: EC50. The gist of the method:
as §1

For data set [17], the target named is Metabotropic glutamate receptor 5 (Rattus norvegicus) (UniProt P31424). Briefly: Positive allosteric modulation of mGluR5 in rat cortical neurons at 1 uM relative to DHPG.

Where only a bound is given, the exact number is not on record here.

Turning to `C[C@@H]1CC[C@H](c2noc(-c3ccc(F)cn3)n2)CN1C(=O)c1ccccc1`, the fold change (FC) in [1] was 11.

The IC50 is the concentration needed to halve the response being measured. In general, inhibition refers to the relative decrease from the control value, in per cent. As for `CC1(NC(=O)c2ccc(C#Cc3ccccn3)cn2)COC1`, the IC50 in data set [2] worked out at 731 nM. Further, the inhibition in data set [3] was 16.7%.

By EC50 is commonly meant the concentration that produces a half-maximal response. For `C[C@@H](NC(=O)c1cnc(C#Cc2cccc(F)c2)nc1)C(C)(C)O`, in [4], the fold change (FC) is 4. Moreover, the Efficacy in data set [5] was determined as 68.7%. Besides, the EC50 in [6] turned out to be 122 nM.

On to `CC(C)CNC(=O)c1ccc(C#Cc2cccc(F)c2)cn1`, for which the fold change (FC) in [4] is 1.9. Also, the Efficacy in data set [5] is 58.2%. For the same compound, the EC50 in [6] was found to be 28.9 nM.

For the compound `O=C(NC1CCC1)c1ccc(C#Cc2cccc(F)c2)cn1`, the fraction unbound in [7] (read-out: PPB), in [8] (read-out: PPB), in data set [9] and in data set [10] was < 0.01 throughout. The compound further yielded an EC50 in data set [11] of 4 nM.

As for `CC1(CNC(=O)c2ccc(C#Cc3cccc(F)c3)cn2)COC1`, the fold change (FC) in data set [4] is 3.3. Moreover, the Efficacy in data set [5] was 60.4%. Moreover, the EC50 in data set [6] amounted to 10.7 nM.

`O=C(c1ccc(C#Cc2cccc(F)c2)nc1)N1CCC(O)CC1` registered a concentration giving a half-maximal response (EC50) in [11] of 200 nM.

Take `O=C1c2ccc(F)cc2CCC2CC[C@@H](c3noc(-c4ccc(F)cn4)n3)CN12` (stereo partly specified): in data set [1], the fold change (FC) worked out at 6.

For `CC(C)[C@@H](C)NC(=O)c1ccc(C#Cc2ccccn2)cn1`, in data set [4], the fold change (FC) came to 1.3. Further, the Efficacy in data set [5] came out at 58.5%. Moreover, the EC50 in data set [6] is 79 nM.

Consider `C[C@@H](NC(=O)c1ccc(C#Cc2ccccn2)cn1)C(C)(C)F`, for which the fold change (FC) in [4] was determined as 1.5. In data set [5], the Efficacy is 54.9%. In addition, the EC50 in data set [6] amounted to 22.2 nM.

In data set [12], `CC(C)(C)c1nnc2n1CC[C@H](c1nc(-c3ccc(F)cc3)no1)C2` displayed a fold change (FC) of 2.8. In addition, the EC50 in [11] came out at 42 nM; in [13] it was 52 nM.

Take `CC(C)(O)CCNC(=O)c1ccc(C#Cc2cccc(F)c2)cn1`: the fold change (FC) in data set [4] is 5.3. In addition, the Efficacy in data set [5] is 61.9%. Moreover, the EC50 in data set [6] came to 136 nM.

On to `C[C@@H](NC(=O)c1ccc(C#Cc2cccc(F)c2)cn1)C(C)(C)O`, for which the values for the fraction unbound in data set [7] and in data set [8] were 0.028 and 0.027, respectively. Also, the Activity entry in data set [14] was “Not Active”. Also, the Emax in data set [15] is 37.1%. In addition, the results for the EC50 in data set [16], in data set [6] and in data set [11] were 904 nM, 4.9 nM and 1.5 nM, respectively. Also, the Efficacy in [5] was determined as 63.5%.

`O=C(N[C@H]1C[C@H](O)C1)c1ccc(C#Cc2cccc(F)c2)cn1`: a half-maximal effect in data set [11] (EC50) was put at 17 nM.

With `CC(C)NC(=O)c1ccc(C#Cc2ccncc2)cn1`, the fold change (FC) in [17] came out at 2. In addition, the EC50 amounted to 24 nM in data set [11] and 33 nM in data set [13].

For `Cc1nc(C#Cc2ccc(C(=O)N[C@H](C)C(C)(C)O)nc2)cs1`, in data set [4], the fold change (FC) is 1.6. In [5], the Efficacy came out at 66.6%. For the same compound, the EC50 in data set [6] amounted to 58.4 nM.
